KCNQ1 act = potentiators or activators of KCNQ1 channel, primary screen, cell-based, thallium flux, high-throughput | Potassium voltage-gated channel subfamily KQT member 1 (Homo sapiens), P51787 | CHO-K1 KCNQ1, thallium flux FluxOR fluorescence; stronger effect = higher value | B-score at 10 µM | hit rate 0.35% among 310,000;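 active means fluorescence ratio B-score, a plate-corrected score, at least three library SD, with initial intensity B-score within 5 SD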
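Assay system: CHO-K1 cells stably expressing KCNQ1. Medium: assay buffer for compound exposure, DMSO matched across wells. Timing: 37 °C overnight plating, 90-min dark dye load, 20-min compound pretreatment. Signal: kinetic FluxOR fluorescence, 10 s baseline plus 110 s post-stimulus.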
hERG protect = hERG rescue from dofetilide block, primary screen, cell-based, CHO-hERG, FluxOR thallium flux, dofetilide IC70; Voltage-gated inwardly rectifying potassium channel KCNH2 (Homo sapiens), Q12809; dofetilide IC70 present; activation (rescue from dofetilide block), less the hit threshold, % at 10 µM; hit rate 0.51% among 310,000; AID 1511, 2009;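 active means activation above the mean of controls blocked by dofetilide plus 5 SD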;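 further: thallium influx through hERG after potassium depolarization seen as dye fluorescence rise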
Target sequence (Q12809 whole entry, looked up): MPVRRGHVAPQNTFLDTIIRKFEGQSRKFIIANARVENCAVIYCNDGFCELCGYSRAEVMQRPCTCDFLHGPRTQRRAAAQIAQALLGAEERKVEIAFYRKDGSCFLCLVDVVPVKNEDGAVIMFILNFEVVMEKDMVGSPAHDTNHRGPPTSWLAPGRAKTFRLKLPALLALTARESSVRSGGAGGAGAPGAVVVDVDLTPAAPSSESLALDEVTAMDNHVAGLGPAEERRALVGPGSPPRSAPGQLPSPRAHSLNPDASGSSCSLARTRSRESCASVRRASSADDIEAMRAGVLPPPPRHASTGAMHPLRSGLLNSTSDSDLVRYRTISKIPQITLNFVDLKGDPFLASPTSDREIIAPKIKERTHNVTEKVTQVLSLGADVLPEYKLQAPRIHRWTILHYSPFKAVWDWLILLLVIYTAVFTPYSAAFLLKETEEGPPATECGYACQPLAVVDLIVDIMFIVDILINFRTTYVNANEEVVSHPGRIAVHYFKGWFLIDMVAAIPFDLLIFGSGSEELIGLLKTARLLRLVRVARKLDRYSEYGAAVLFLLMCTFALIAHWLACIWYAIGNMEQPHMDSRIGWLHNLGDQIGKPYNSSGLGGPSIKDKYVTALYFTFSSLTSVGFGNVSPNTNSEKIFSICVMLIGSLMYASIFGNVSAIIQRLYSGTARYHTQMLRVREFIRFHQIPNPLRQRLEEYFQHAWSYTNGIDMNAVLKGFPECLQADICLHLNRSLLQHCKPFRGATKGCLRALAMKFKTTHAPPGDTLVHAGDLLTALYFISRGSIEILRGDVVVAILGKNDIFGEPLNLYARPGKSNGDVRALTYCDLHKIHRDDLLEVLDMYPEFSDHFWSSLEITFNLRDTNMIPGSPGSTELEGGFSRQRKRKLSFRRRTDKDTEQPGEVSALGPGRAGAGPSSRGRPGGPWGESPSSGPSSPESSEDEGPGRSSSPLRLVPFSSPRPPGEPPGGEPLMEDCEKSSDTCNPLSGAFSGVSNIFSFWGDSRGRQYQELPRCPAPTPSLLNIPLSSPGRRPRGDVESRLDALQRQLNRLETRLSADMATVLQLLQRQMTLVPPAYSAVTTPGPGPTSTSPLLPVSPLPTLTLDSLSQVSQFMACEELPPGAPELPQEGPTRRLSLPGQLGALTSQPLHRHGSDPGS
KCNQ1 block = inhibitors of human KCNQ1 channel, primary screen, cell-based, thallium flux, high-throughput; Potassium voltage-gated channel subfamily KQT member 1 (Homo sapiens), P51787; CHO-K1 KCNQ1, FluxOR thallium flux fluorescence; stronger effect = higher value; B-score at 10 µM; hit rate 1.3% among 310,000;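 active means compounds whose thallium flux B-score, printed positive for inhibition, exceeds three library SD while starting fluorescence stays within three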;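 further: channel opened by potassium depolarization with thallium stimulus after 20 min compound exposure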
KCNK9 block = KCNK9 potassium channel inhibitors, primary screen, HEK293 cells, thallium flux; FluxOR thallium flux fluorescence; stronger effect = lower value; B-score at 10 µM; hit rate 1.2% among 310,000; Potassium channel subfamily K member 9 (Homo sapiens), Q9NPC2;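 active means ratio B-score over 3 SD below the library mean, with starting fluorescence within 5 SD of its mean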;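 further: negative B-score means less thallium flux so channel inhibition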
KCNK3 block = human KCNK3 channel inhibitors, primary screen, CHO cells, FluxOR thallium flux, B-score | Potassium channel subfamily K member 3 (Homo sapiens), O14649 | FluxOR fluorescence; stronger effect = lower value | B-score at 10 µM | hit rate 0.84% among 340,000 | AID 602410, 2012;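 active means B-score under library mean minus 4 SD, starting fluorescence ratio at most library mean plus 5 SD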;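 further: more negative B-score means stronger inhibition of thallium flux through KCNK3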
* = called active by the depositor; i = inactive; . = not tested or not shown; ! = a repeat was not active. A selection: hits, their analogues and other compounds. The true share with any hit is near 3.1%.

SMILES	KCNQ1 act	hERG protect	KCNQ1 block	KCNK9 block	KCNK3 block
COc1ccccc1OCCCCn1c(C(C)O)nc2ccccc21 (stereo unspecified)	i	-9	i	i	i
O=C(Nc1nc(=O)c2ccccc2s1)c1ccc(Cl)cc1	36*	43*	i	i	i
CCCCn1c(=O)nc2n(-c3ccccc3C)c3ccccc3cc-2c1=O	11*	-12	i	i	i
c1ccc(Oc2nc(N3CCOCC3)nc(N3CCOCC3)n2)cc1	i	-13	i	i	i
CC(=O)c1cc(Cl)ccc1OCC(=O)Nc1cccc(S(=O)(=O)N2CCCC2)c1	.	.	.	.	i
O=C1C=CC(=O)c2c(O)c(N3CCN(CCOCCO)CC3)c(Br)c(O)c21	.	.	.	.	-11*
Oc1ccc(N=Nc2nc(-c3ccccc3)c(-c3ccccc3)[nH]2)cc1	i	-22	i	-7.4*	i
Cc1ccc(NC(=O)CSc2nnc(Cc3ccccc3)c(=O)[nH]2)c(C)c1	i	-11	i	i	i
CC(C)N(C(=O)COC(=O)c1ccc(Cl)nc1)C(C)C	i	-2	i	i	i
CCNc1ccc2noc3c2c1C(=O)c1ccccc1-3	i	-30	6*	i	i
COc1cc(/C=C2\C(=O)N(C)C(=S)N2C)ccc1O	15*	-5	i	i	i
CC(C)c1ccccc1NC(=O)CNCCOc1ccccc1F	i	-6	6*	i	i
O=C(NCc1ccc2c(c1)OCO2)c1ccc(CSCc2cccc(Cl)c2)o1	i	-14	i	-7.5*	i
COc1ccc(-c2sc(Nc3ccccc3)n[n+]2-c2ccc(F)cc2)c(OC)c1OC	i	-18	7*	i	i
Cc1[nH]n(-c2ccccc2)c(=O)c1N=Nc1ccc(C(N)=O)cc1	i	10*	i	i	i
Cc1cc(C(=O)Nn2c(-c3ccc(Br)cc3)nc3ccccc3c2=O)ccc1[N+](=O)[O-]	i	-10	6*	i	i
CCN1C(=O)N(CC)C(O)(c2ccccc2)C1(O)c1ccccc1 (stereo unspecified)	i	-2	i	i	i
C=C[C@@]1(C)CC(=O)[C@]2(O)[C@@]3(C)[C@@H](O)CCC(C)(C)[C@@H]3[C@H](O)[C@H](OC(C)=O)[C@@]2(C)O1	12*	-14	i	i	i
COc1ccc(COc2cc(-c3cccc(OC)c3)nc3ccc(NC(=O)c4cccnc4)cc23)cc1	i	-33	6*	i	i
COc1cc2c(cc1OC)CN(c1nc(-c3cccnc3)nc3ccccc13)CC2	i	-31	i	-7.5*	i
CCOC(=O)Cc1csc2nc(-c3ccccc3)nn12	i	-2	i	i	i
O=C(c1ccc(CS(=O)c2ccc(F)cc2)o1)N1CCN(C2CCCCC2)CC1 (stereo unspecified)	i	-2	i	i	i
Cc1cc(NC(=O)CSc2nnc(-c3ccoc3C)n2N)no1	i	-14	i	i	i
C=CCN=C1S/C(=C/c2cccc([N+](=O)[O-])c2)C(=O)N1CC=C	i	-8	i	i	i
CCc1ccc(OCc2nnc(-c3ccccc3Br)o2)cc1	.	.	.	.	-9.3*
Cc1cc(-c2nnc(SCC(=O)Nc3ccccc3)n2C)no1	i	-3	i	i	i
O=C(CC1CC2CCC1C2)NCCc1ccc(Cl)cc1 (stereo unspecified)	i	-4	i	i	i
Cc1ccc(S(=O)(=O)NC(=S)NC2CCCCC2)cc1	i	7.5*	i	i	i
COc1ccc(C2C3=C(Nc4ncnn42)c2ccccc2CCC3)cc1 (stereo unspecified)	i	2	i	i	i
O=C(NC(=S)NC1CCCc2ccccc21)c1ccco1 (stereo unspecified)	16*	8.7*	i	i	i
